The target of series [1] is T1, HpMTAN (Helicobacter pylori, UniProt Q9ZMY2).
T1 sequence (Q9ZMY2 1-230): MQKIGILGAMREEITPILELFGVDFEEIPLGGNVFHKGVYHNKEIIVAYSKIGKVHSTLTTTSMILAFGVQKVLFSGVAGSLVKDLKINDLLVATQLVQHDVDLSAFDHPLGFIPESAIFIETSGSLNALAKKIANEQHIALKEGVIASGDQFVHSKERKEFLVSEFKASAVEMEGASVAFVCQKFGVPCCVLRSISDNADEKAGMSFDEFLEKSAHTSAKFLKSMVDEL
The format is biochemical.

Series [2] concerns the target human adenosine deaminase (HsADA). The following applies: cited from earlier work.
The target in the next series is HpAFLDA (Helicobacter pylori, UniProt Q9ZMG8). As to the kind of experiment: HpAFLDA inhibition assay. It is filed as biochemical, H. pylori strain J99.
The test system of another series is H. pylori J99. As to the kind of experiment: Inhibition of H. pylori growth in liquid culture. The format is cell-based, Helicobacter pylori.
Another series addresses T2, HpAFLDA (jhp0252) (Helicobacter pylori, UniProt Q9ZMG8).
T2 sequence (Q9ZMG8 1-409): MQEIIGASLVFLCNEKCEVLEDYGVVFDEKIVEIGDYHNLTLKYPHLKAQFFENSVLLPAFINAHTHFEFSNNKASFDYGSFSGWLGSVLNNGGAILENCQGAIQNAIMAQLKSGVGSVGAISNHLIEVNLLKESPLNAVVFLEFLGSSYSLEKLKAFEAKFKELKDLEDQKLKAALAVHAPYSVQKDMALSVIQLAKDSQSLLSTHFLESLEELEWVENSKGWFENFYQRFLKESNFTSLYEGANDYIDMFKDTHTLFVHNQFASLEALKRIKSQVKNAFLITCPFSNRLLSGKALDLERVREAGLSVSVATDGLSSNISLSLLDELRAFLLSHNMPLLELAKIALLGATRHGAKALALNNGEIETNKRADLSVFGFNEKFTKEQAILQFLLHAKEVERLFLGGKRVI
The experiment in a line: Enzymatic assay for HpAFLDA deaminase activity. The format is biochemical, H. pylori strain J99. Particulars: for fold difference of kcat/Km between AFL and adenosine: HpAFLDA, AFL greater than adenosine.

The test system of another series is H. pylori. As to the kind of experiment: Metabolite supplementation of the growth medium, effect on H. pylori cell growth. It is filed as cell-based, Helicobacter pylori.
In series [3] the test system is Sav2595, Acel0264, Dr0824, Nis0429. Particulars: four enzymes, 30 °C; cited from earlier work.
The target of series [4] is T1, HpMTAN. As to the kind of experiment: AFL and FL hydrolysis by HpMTAN. The format is biochemical.
Series [5] relates to H. pylori cells. As to the kind of experiment: Metabolism of AFL and FL by live H. pylori cell mixtures. The format is cell-based, Helicobacter pylori. Particulars: ~10^8 cells in PBS pH 7.0. A digest of the protocol:
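Live cells were taken from overnight cultures and washed twice with PBS. Incubations were started by adding 25 μM AFL or FL to ~10^8 cells in PBS (pH 7.0). Metabolites were extracted with ice-cold acetonitrile/methanol/water (40:40:20) containing 0.1 M formic acid and a deuterated SAM internal standard. Extracts were dried, redissolved in water, and quantified by reversed-phase LC-MS/MS (ESI−, MRM).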

In series [6] the test system is H. pylori cells. The format is cell-based, Helicobacter pylori.
Substrate in series [7]: Nc1ncnc2c1ncn2[C@@H]1O[C@H](CCC(=O)c2cccc(C(=O)O)c2)[C@@H](O)[C@H]1O
As to the kind of experiment: AFL and FL hydrolysis by HpMTAN. The following applies: other: hydrolysis by HpMTAN, 50 mM HEPES pH 7.0. The format is biochemical, Helicobacter pylori.

Substrate in series [8]: Nc1ncnc2c1ncn2[C@@H]1O[C@H](CCC(=O)c2cccc(C(=O)O)c2)[C@@H](O)[C@H]1O
As to the kind of experiment: Enzymatic assay for HpAFLDA deaminase activity. Particulars: other: deamination by HpAFLDA, 50 mM HEPES pH 7.0, 25 °C. It is filed as biochemical, H. pylori strain J99.

Substrate in series [9]: Nc1ncnc2c1ncn2[C@@H]1O[C@H](CO)[C@@H](O)[C@H]1O
As to the kind of experiment: Enzymatic assay for HpAFLDA deaminase activity. It is filed as biochemical, H. pylori strain J99. The following applies: other: deamination by HpAFLDA, 50 mM HEPES pH 7.0, 25 °C.

Substrate in series [10]: C[C@H]1O[C@@H](n2cnc3c(N)ncnc32)[C@H](O)[C@@H]1O
The experiment in a line: Enzymatic assay for HpAFLDA deaminase activity. The format is biochemical, H. pylori strain J99. Particulars: other: deamination by HpAFLDA, 50 mM HEPES pH 7.0, 25 °C.

Where [11] appears, read: deamination by HpAFLDA, 50 mM HEPES pH 7.0, 25 °C.

For 5′-methylthioadenosine [MTA], the “catalytic efficiency of MTA hydrolysis relative to AFL hydrolysis” value on HpMTAN [1] is listed as above 100 fold.
As to `OC[C@H]1O[C@@H](n2cnc3c2N=CNC[C@H]3O)[C@H](O)[C@@H]1O` [(8R)-CF, Coformycin, reference compound], the Ki values entry in series [2] is listed as “submicromolar”. The Ki (in general, the dissociation constant of the complex between target and ligand, obtained from inhibition or displacement) at HpAFLDA was above 10 µM.
For `CSC[C@H]1O[C@@H](n2cnc3c2N=CNC[C@H]3O)C[C@@H]1O` [(8R)-MT-2′d-CF, 5′-methylthio-2′-deoxycoformycin], at HpAFLDA (even at 10 μM), the “inhibition of HpAFLDA activity” value is recorded as “did not inhibit”.
As for `CSC[C@H]1O[C@@H](n2cnc3c2N=CNC[C@H]3O)[C@H](O)[C@@H]1O` [(8R)-MTCF, 5′-methylthiocoformycin], the IC50 – broadly, the concentration that gives 50% inhibition – with H. pylori J99 (read-out: IC50, H. pylori growth, liquid medium, 72 h, microaerophilic, 37 °C) came out at 14 ± 1 µM. For the same molecule, the “type of inhibition of HpAFLDA” value on HpAFLDA (second phase of inhibition after reaction for 30 min) is listed as “slow-onset inhibitor”.
With `O[C@@H]1CNC=Nc2c1ncn2[C@H]1C[C@H](O)[C@@H](CSc2ccccc2)O1` [(8R)-PhT-2′d-CF, 5′-phenylthio-2′-deoxycoformycin], on HpAFLDA, the “inhibition of HpAFLDA (in words)” value was “showed some inhibition”.
Same read-out and setting: the value for `CCCSC[C@H]1O[C@@H](n2cnc3c2N=CNC[C@H]3O)C[C@@H]1O` [(8R)-PrT-2′d-CF, 5′-propylthio-2′-deoxycoformycin] was “showed some inhibition”.
For the molecule `Nc1ncnc2c1ncn2[C@@H]1O[C@H](CCC(=O)c2cccc(C(=O)O)c2)[C@@H](O)[C@H]1O` [AFL, 6-Amino-6-deoxyfutalosine], the “fold difference of kcat/Km between AFL and adenosine” value on HpAFLDA (jhp0252) was 26 fold. Besides, the kcat (as a rule, the maximal rate divided by the concentration of active sites) at HpAFLDA (jhp0252) (setting [11]) is 0.62 s⁻¹. The “effect of supplementation on cell growth” value in the series on H. pylori (200 μM AFL in the growth medium, BTDIA used to stress MK biosynthesis) was “did not cause a significant impact on cell growth”. In addition, the “catalytic efficiencies for AFL deamination” value in [3] was 4.8 × 10^6 to 7.9 × 10^5 M^−1 s^−1. Also, the “hydrolysis by HpMTAN (in words)” value on HpMTAN [4] is reported as “capable of catalyzing only AFL hydrolysis”. Also, in the series on H. pylori cells [5] (25 μM AFL), the “conversion of the added metabolite by live H. pylori cells” value is “readily converted AFL to FL and adenine”.
As to `CCCCSC[C@H]1CN(Cc2c[nH]c3c(N)ncnc23)C[C@@H]1O` [BTDIA, BuT-DADMe-ImmA], the “menaquinone-6 concentrations in lipid extracts” value with H. pylori cells [6] (BTDIA at 14 nM, p < 0.005) is listed as “decreased significantly”. In addition, in the series on H. pylori cells [6] (BTDIA at its half-maximal inhibitory concentration (14 nM)), the “cellular DHFL concentrations” value is reported as “Significant decreases”.
With `O=C(O)c1cccc(C(=O)CC[C@H]2O[C@@H](n3cnc4c(=O)[nH]cnc43)[C@H](O)[C@@H]2O)c1` [FL, futalosine], in the series on H. pylori J99 (50 μM FL with 6-100 μM MTCF, 96 h), the “reversal of MTCF growth inhibition by supplementation” value is listed as “partially reversed the growth inhibition”. Also, the “effect of supplementation on cell growth” value in the series on H. pylori (FL 1 to 200 μM) is recorded as “did not affect cell growth”. The “hydrolysis by HpMTAN (in words)” value on HpMTAN [4] is “not FL hydrolysis”. Moreover, the kcat at HpMTAN [4] (hydrolysis by HpMTAN, 50 mM HEPES pH 7.0) is below 1e-05 s⁻¹. Besides, in the series with H. pylori cells [5] (25 μM FL), the “change of the FL concentration in live H. pylori cells” value is recorded as “no significant changes” and the “hypoxanthine formation in live H. pylori cells” value is on record as “no hypoxanthine was formed”.
Consider `Nc1ncnc2c1ncn2[C@@H]1O[C@H](CSCC[C@H](N)C(=O)O)[C@@H](O)[C@H]1O` [SAH, S-adenosylhomocysteine], for which, on HpAFLDA (jhp0252) (setting [11]), the Km – broadly, the concentration of substrate that gives half-maximal velocity – was 220 ± 50 µM and the kcat was 0.12 ± 0.02 s⁻¹.
With `Nc1ncnc2c1ncn2[C@@H]1O[C@H](CO)[C@@H](O)[C@H]1O` [adenosine], the “fold difference of kcat/Km between AFL and adenosine” value on HpAFLDA (jhp0252) amounted to 26 fold.

B1: HpMTAN (Helicobacter pylori J99) (protein)
chain: T1 sequence (Q9ZMY2 1-230)
Turning to B1, in series [7], the Km was 1.6 ± 0.3 µM, the kcat turned out to be 0.022 ± 0.02 s⁻¹ and the kcat/Km (commonly the second-order rate constant that governs catalysis at low substrate concentration) stood at 14000 M⁻¹ s⁻¹.

B2: HpAFLDA (jhp0252) (Helicobacter pylori J99) (protein)
chain: T2 sequence (Q9ZMG8 1-409)
As for B2, in series [8], the Km came out at 9 ± 1 µM, the kcat was found to be 0.62 ± 0.03 s⁻¹ and the kcat/Km came to 68000 M⁻¹ s⁻¹. Moreover, in [9], the Km worked out at 170 ± 40 µM, the kcat was 0.44 ± 0.06 s⁻¹ and the kcat/Km was 2600 M⁻¹ s⁻¹. In addition, in [10], the kcat was 1.6 ± 0.3 s⁻¹ and the specificity constant (kcat/Km) turned out to be 12000 M⁻¹ s⁻¹.

(Values after paper PMC9260860 (Biochemistry, 2021).)
